Consider 21 compounds from ChEMBL document CHEMBL1926620, “Aza vinyl sulfones: synthesis and evaluation as antiplasmodial agents” (Bioorg Med Chem, 2011).

As a reminder, the IC50 is the concentration at which inhibition is half-maximal. Low readings indicate greater potency, high ones weaker potency.

One experiment deals with Plasmodium falciparum. In words: Antiplasmodial activity against ring stage Plasmodium falciparum W2 infected in human red blood cells after 48 hrs by flow cytometry. The format is functional, organism-based. The following applies: W2, 48 h. (In general: Flow cytometry measures light scatter and fluorescence of single cells or particles in a stream.)
Experiment [1] can be described thus: Inhibition of Plasmodium falciparum falcipain-2 using Z-Leu-Arg-AMC as substrate after 10 mins by spectrofluorimetry. In short, it runs like this:
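Enzyme at 1 nM in 100 mM sodium acetate pH 6.0, 5 mM DTT, 0.75% DMSO, 25 °C; preincubated 10 min with serial 1:5 compound dilutions (50 µM down to 0.65 nM), then 25 µM Z-Leu-Arg-AMC added; fluorescence read immediately. IC50 from percent inhibition versus no-inhibitor controls.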

The next experiment concerns the target T1, Papain (Carica papaya, UniProt P00784).
T1 sequence (P00784 whole entry): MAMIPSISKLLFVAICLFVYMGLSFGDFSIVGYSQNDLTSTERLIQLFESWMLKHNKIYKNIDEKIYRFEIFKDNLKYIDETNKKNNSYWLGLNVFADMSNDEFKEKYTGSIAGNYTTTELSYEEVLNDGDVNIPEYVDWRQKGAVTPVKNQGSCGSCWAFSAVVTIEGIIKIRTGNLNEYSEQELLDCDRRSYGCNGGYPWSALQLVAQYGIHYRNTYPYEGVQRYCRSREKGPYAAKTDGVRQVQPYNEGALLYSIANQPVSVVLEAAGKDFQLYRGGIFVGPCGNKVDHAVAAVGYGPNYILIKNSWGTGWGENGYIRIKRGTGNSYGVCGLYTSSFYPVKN
In words: Inhibition of papaya papain using Z-Leu-Leu-Arg-AMC as substrate after 30 mins by spectrofluorometry. In short, it runs like this: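 Papain activated in buffer at 5 µg/mL, 10 mM PBS pH 7.4 with 5 mM DTT, 37 °C, inhibitor serial dilutions in DMSO; 30 µM Z-Leu-Leu-Arg-AMC started the reaction (Km 0.4 µM, saturating). Fluorescence (ex 355/em 460 nm) monitored 30 min; E64 positive control; IC50 by non-linear regression of log concentration versus % activity; triplicate.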

`CC(C)C[C@H](NC(=O)OC(C)(C)C)C(=O)NNC(=O)/C=C/S(C)(=O)=O`: the IC50 in the experiment on Plasmodium falciparum was 34.2 µM. Same read-out and setting: the result for `CC(C)C[C@H](NC(=O)OC(C)(C)C)C(=O)NNC(=O)/C=C/S(=O)(=O)c1ccccc1` reads 33.5 µM.

As to `CC(C)C[C@H](NC(=O)OC(C)(C)C)C(=O)NN(Cc1ccccc1)C(=O)/C=C/S(C)(=O)=O`, the concentration for half-maximal inhibition (IC50) in the experiment on Plasmodium falciparum was 21.6 µM; in experiment [1], > 50 µM.

Regarding `CC(C)C[C@H](NC(=O)OC(C)(C)C)C(=O)NN(Cc1ccccc1)C(=O)/C=C/S(=O)(=O)c1ccccc1`, the IC50 (with Plasmodium falciparum; in experiment [1]) was > 50 µM throughout. In the case of `CC(C)C[C@H](NC(=O)OC(C)(C)C)C(=O)NN(CCc1ccccc1)C(=O)/C=C/S(C)(=O)=O`, the 50% inhibitory concentration (IC50) with Plasmodium falciparum is 46.6 µM; in experiment [1], > 50 µM. The like results for `CC(C)C[C@H](NC(=O)OC(C)(C)C)C(=O)NN(CCc1ccccc1)C(=O)/C=C/S(=O)(=O)c1ccccc1` were, in that order, 15.4 µM and > 50 µM. Consider `CC(C)C[C@H](NC(=O)OCc1ccccc1)C(=O)NN(CCc1ccccc1)C(=O)/C=C/S(=O)(=O)c1ccccc1`, for which the IC50 in the experiment on Plasmodium falciparum is > 10 µM; on Papain, > 50 µM.

Turning to `O=C(CNC(=O)OCc1ccccc1)NN(CCc1ccccc1)C(=O)/C=C/S(=O)(=O)c1ccccc1`, the concentration for half-maximal inhibition (IC50) is > 10 µM in the experiment with Plasmodium falciparum and > 50 µM against Papain.

Regarding `O=C(N[C@@H](Cc1ccccc1)C(=O)NN(CCc1ccccc1)C(=O)/C=C/S(=O)(=O)c1ccccc1)OCc1ccccc1`, the IC50 in the experiment with Plasmodium falciparum is 9 µM; against Papain it was > 50 µM.

For `CC(C)C[C@H](NC(=O)N1CCOCC1)C(=O)NNC(=O)/C=C/S(=O)(=O)c1ccccc1`, the IC50 with Plasmodium falciparum was > 10 µM; on Papain, > 50 µM. In the case of `CC(C)C[C@H](NC(=O)N1CCOCC1)C(=O)NN(CCc1ccccc1)C(=O)/C=C/S(=O)(=O)c1ccccc1`, the IC50 in the experiment on Plasmodium falciparum was 3.4 µM; against Papain, > 50 µM. Consider `COc1c(N[C@@H](CC(C)C)C(=O)NNC(=O)/C=C/S(C)(=O)=O)c(=O)c1=O`, for which the IC50 in the experiment with Plasmodium falciparum was 2.3 µM; in experiment [1], > 50 µM. The like results for `COc1c(N[C@@H](CC(C)C)C(=O)NNC(=O)/C=C/S(=O)(=O)c2ccccc2)c(=O)c1=O` were, in that order, 3.5 µM and > 50 µM. Consider `CCCCOc1c(N[C@@H](CC(C)C)C(=O)NNC(=O)/C=C/S(=O)(=O)c2ccccc2)c(=O)c1=O`, for which the IC50 was 2.6 µM with Plasmodium falciparum and > 50 µM in experiment [1]. The like results for `COc1c(N[C@@H](CC(C)C)C(=O)NN(Cc2ccccc2)C(=O)/C=C/S(C)(=O)=O)c(=O)c1=O` were, in that order, > 10 µM and > 50 µM.

For `COc1c(N[C@@H](CC(C)C)C(=O)NN(Cc2ccccc2)C(=O)/C=C/S(=O)(=O)c2ccccc2)c(=O)c1=O`, the values for the 50% inhibitory concentration (IC50) (in the experiment on Plasmodium falciparum; in experiment [1]) were 0.95 µM and > 50 µM, respectively. For `CCCCOc1c(N[C@@H](CC(C)C)C(=O)NN(Cc2ccccc2)C(=O)/C=C/S(=O)(=O)c2ccccc2)c(=O)c1=O`, the IC50 in the experiment on Plasmodium falciparum was 1.2 µM; in experiment [1] it was > 50 µM.

On to `COc1c(N[C@@H](CC(C)C)C(=O)NN(CCc2ccccc2)C(=O)/C=C/S(C)(=O)=O)c(=O)c1=O`, for which the figures for the IC50 (with Plasmodium falciparum; in experiment [1]) were 2.5 µM and > 50 µM, respectively. The like results for `COc1c(N[C@@H](CC(C)C)C(=O)NN(CCc2ccccc2)C(=O)/C=C/S(=O)(=O)c2ccccc2)c(=O)c1=O` were, in that order, > 10 µM and > 50 µM. Taken in the same sequence, the figures for `CCCCOc1c(N[C@@H](CC(C)C)C(=O)NN(CCc2ccccc2)C(=O)/C=C/S(=O)(=O)c2ccccc2)c(=O)c1=O` were 4.5 µM and > 50 µM.

As to `CC(C)C[C@H](NC(=O)[C@H]1O[C@@H]1C(=O)O)C(=O)NCCCCN=C(N)N` [E-64], the IC50 in experiment [1] was 0.11 µM; against Papain it was 0.002 µM.
